Results from ChEMBL document CHEMBL1158040, “Biological activities and 3D QSAR studies of a series of Delisea pulchra (cf. fimbriata) derived natural products” (J Nat Prod, 2006).
Converted amounts (≈) assume the structure as drawn. The source made the active and inactive calls. No cut-off for these calls is given here.

What was measured:
[1] = Inhibition of TK assessed as residual activity at 200 ug/ml
How it was run: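 The enzyme was tyrosine kinase p56lck, with test compounds at 200 μg/mL. The read-out is the remaining enzyme activity.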

Lu1 = assay: Cytotoxicity against human Lu1 cells; type: functional; conditions: read-out: ED50 (the source's name)
KB [2] = assay: Cytotoxicity against human KB cells; type: functional; conditions: read-out: ED50 (the source's name)
KB [3] = assay: Cytotoxicity against vinblastine-sensitive human KB cells; type: functional; conditions: read-out: ED50 (the source's name)
KB [4] = assay: Cytotoxicity against vinblastine-resistant human KB cells; type: functional; conditions: read-out: ED50 (the source's name)
How it was run: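 The vinblastine-resistant KB-V1 line was tested both with and without added vinblastine in the cultured tumour-cell cytotoxicity panel. Results are reported as ED50.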

LNCaP = assay: Cytotoxicity against human LNCAP cells; type: functional; conditions: read-out: ED50 (the source's name)
ZR-75-1 = assay: Cytotoxicity against human ZR-75-1 cells; type: functional; conditions: read-out: ED50 (the source's name)
Escherichia coli [5] = assay: Antimicrobial activity against Escherichia coli at 10 ug; type: functional, organism-based
How it was run: (§1)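 Direct bioautography: each compound is spotted onto TLC plates and the solvent evaporated. The test organism is then grown directly on the plate. Growth inhibition is scored at the spot as active (+) or very active (++). Where a number is given, it is the radius in mm of the inhibition zone around the spot.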

Escherichia coli [6] = assay: Antimicrobial activity against Escherichia coli at 5 ug; type: functional, organism-based; how it was run: as §1
Escherichia coli [7] = assay: Antimicrobial activity against Escherichia coli at 1 ug; type: functional, organism-based; how it was run: as §1
Escherichia coli [8] = assay: Antimicrobial activity against Escherichia coli at 0.1 ug; type: functional, organism-based; how it was run: as §1
Micrococcus luteus [9] = assay: Antimicrobial activity against Micrococcus luteus at 10 ug; type: functional, organism-based; how it was run: as §1
Micrococcus luteus [10] = assay: Antimicrobial activity against Micrococcus luteus at 5 ug; type: functional, organism-based; how it was run: as §1
Micrococcus luteus [11] = assay: Antimicrobial activity against Micrococcus luteus at 1 ug; type: functional, organism-based; how it was run: as §1
Micrococcus luteus [12] = assay: Antimicrobial activity against Micrococcus luteus at 0.1 ug; type: functional, organism-based; how it was run: as §1
Bacillus subtilis [13] = assay: Antimicrobial activity against Bacillus subtilis at 10 ug; type: functional, organism-based; how it was run: as §1
Bacillus subtilis [14] = assay: Antimicrobial activity against Bacillus subtilis at 5 ug; type: functional, organism-based; how it was run: as §1
Bacillus subtilis [15] = assay: Antimicrobial activity against Bacillus subtilis at 1 ug; type: functional, organism-based; how it was run: as §1
Bacillus subtilis [16] = assay: Antimicrobial activity against Bacillus subtilis at 0.1 ug; type: functional, organism-based; how it was run: as §1
Penicillium oxalicum [17] = assay: Antimicrobial activity against Penicillium oxalicum at 10 ug; type: functional; conditions: for zone of inhibition at 10 µg/disc: read-out: IZ; how it was run: as §1
Penicillium oxalicum [18] = assay: Antimicrobial activity against Penicillium oxalicum at 5 ug; type: functional; conditions: for zone of inhibition at 5 µg/disc: read-out: IZ; how it was run: as §1
Penicillium oxalicum [19] = assay: Antimicrobial activity against Penicillium oxalicum at 1 ug; type: functional; conditions: for zone of inhibition at 1 µg/disc: read-out: IZ; how it was run: as §1
Penicillium oxalicum [20] = assay: Antimicrobial activity against Penicillium oxalicum at 0.1 ug; type: functional; conditions: for zone of inhibition at 0.1 µg/disc: read-out: IZ; how it was run: as §1
Plasmodium falciparum = assay: Antimalarial activity against chloroquine-sensitive Plasmodium falciparum D6 at 10 ug/ml; type: functional
[21] = molecular target: Human immunodeficiency virus type 1 reverse transcriptase (Human immunodeficiency virus 1) (UniProt Q72547); assay: Inhibition of HIV1 RT at 200 uM
How it was run: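 HIV-1 reverse transcriptase inhibition was measured in an ELISA-based system.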

Penicillium oxalicum [22] = assay: Antimicrobial activity against Penicillium oxalicum at 0.01 ug; type: functional; how it was run: as §1

| Structure (SMILES) | Activity [1] [%] | EC50 (Lu1) [µg/mL] | EC50 (KB [2]) [µg/mL] | EC50 (KB [3]) [µg/mL] | EC50 (KB [4]) [µg/mL] | Activity (Escherichia coli [5]) | Activity (Escherichia coli [6]) | Activity (Escherichia coli [7]) | Activity (Escherichia coli [8]) | Activity (Micrococcus luteus [9]) | Activity (Micrococcus luteus [10]) | Activity (Micrococcus luteus [11]) | Activity (Micrococcus luteus [12]) | Activity (Bacillus subtilis [13]) | Activity (Bacillus subtilis [14]) | Activity (Bacillus subtilis [15]) | Activity (Bacillus subtilis [16]) | zone of inhibition at 10 µg/disc (Penicillium oxalicum [17]) [mm] | zone of inhibition at 5 µg/disc (Penicillium oxalicum [18]) [mm] | zone of inhibition at 1 µg/disc (Penicillium oxalicum [19]) [mm] | other results |
| --- | --- | --- | --- | --- | --- | --- | --- | --- | --- | --- | --- | --- | --- | --- | --- | --- | --- | --- | --- | --- | --- |
| CCC[C@@H](O)C1=C(Br)/C(=C\I)OC1=O | 5.8 |  |  |  |  |  |  |  |  |  |  |  |  |  |  |  |  |  |  |  |  |
| CCC[C@@H](OC(C)=O)C1=C(Br)[C@@](C)(OC)OC1=O |  | > 20 | 5.4 (≈ 16.8 µM) | 10.7 (≈ 33.3 µM) | 2.8 (≈ 8.72 µM) | inactive | inactive | inactive | inactive | Active | Active | Active | inactive | inactive | inactive | inactive | inactive | 8 | 6 | 3 | EC50 (LNCaP): 1.7 µg/mL (≈ 5.29 µM); EC50 (ZR-75-1): 2.4 µg/mL (≈ 7.47 µM); Activity (Penicillium oxalicum [20]): inactive; Activity (Plasmodium falciparum): >50%; Activity [21]: inactive |
| CCC[C@@H](O)C1=C(Br)/C(=C\Cl)OC1=O | 1.6 |  |  |  |  |  |  |  |  |  |  |  |  |  |  |  |  |  |  |  |  |
| CCN(CC)CCCC(C)Nc1ccnc2cc(Cl)ccc12 (centres undefined) [CHLOROQUINE] |  |  | 17.4 (≈ 54.4 µM) |  |  |  |  |  |  |  |  |  |  |  |  |  |  |  |  |  |  |
| CCC[C@@H](O)C1=C(Br)/C(=C\Br)OC1=O [HYDROXYFIMBROLIDE] |  | 0.6 (≈ 1.84 µM) | 0.5 (≈ 1.53 µM) | 0.2 (≈ 0.614 µM) | 1.1 (≈ 3.37 µM) | Active | Active | Active |  | Active | Active | Active | inactive | Active | Active | Active | Active | 28 | 31 | 21 | EC50 (LNCaP): < 0.1 µg/mL; EC50 (ZR-75-1): 0.3 µg/mL (≈ 0.92 µM); zone of inhibition at 0.1 µg/disc (Penicillium oxalicum [20]): 6 mm; Activity (Plasmodium falciparum): >50%; Activity [21]: inactive; Activity (Penicillium oxalicum [22]): inactive |
| CCC[C@@H](OC(C)=O)C1=C(Br)/C(=C\Br)OC1=O [ACETOXYFIMBROLIDE] |  |  |  |  |  | inactive | inactive | inactive | inactive | Active | Active | Active | Active | Active | Active | Active | inactive | 18 | 22 | 14 | zone of inhibition at 0.1 µg/disc (Penicillium oxalicum [20]): 6 mm; Activity (Penicillium oxalicum [22]): inactive |
| CCCCC1=C(Br)C(OC)(C(Br)Br)OC1=O (centres undefined) |  | > 20 | 7.6 (≈ 18.1 µM) | 10.5 (≈ 24.9 µM) | 8 (≈ 19 µM) | Active | Active | Active | inactive | Active | Active | Active | inactive | inactive | inactive | inactive | inactive |  |  |  | EC50 (LNCaP): 6.6 µg/mL (≈ 15.7 µM); EC50 (ZR-75-1): 6.7 µg/mL (≈ 15.9 µM); Activity (Penicillium oxalicum [17]): inactive; Activity (Penicillium oxalicum [18]): inactive; Activity (Penicillium oxalicum [19]): inactive; Activity (Penicillium oxalicum [20]): inactive; Activity (Plasmodium falciparum): >50%; Activity [21]: inactive |
| CCC[C@@H](O)C1=C(Br)[C@](CI)(OC)OC1=O | 55.7 | > 20 | > 20 | > 20 | > 20 | Active | Active | inactive | inactive | Active | Active | inactive | inactive | Active | inactive | inactive | inactive | 6 | 6 | 2 | EC50 (LNCaP): 9.1 µg/mL (≈ 22.5 µM); EC50 (ZR-75-1): 6.4 µg/mL (≈ 15.8 µM); Activity (Penicillium oxalicum [20]): inactive; Activity (Plasmodium falciparum): >50%; Activity [21]: inactive |
| CCC[C@@H](OC(C)=O)C1=C(Br)[C@](C)(OC)OC1=O | 86 | > 20 | 3.9 (≈ 12.1 µM) | 5.6 (≈ 17.4 µM) | 4.7 (≈ 14.6 µM) | inactive | inactive | inactive | inactive | Active | Active | inactive | inactive | Active | Active | inactive | inactive | 16 | 12 | 8 | EC50 (LNCaP): 3.6 µg/mL (≈ 11.2 µM); EC50 (ZR-75-1): 4 µg/mL (≈ 12.5 µM); Activity (Penicillium oxalicum [20]): inactive; Activity (Plasmodium falciparum): >50%; Activity [21]: inactive |
| CCC[C@@H](O)C1=C(Br)[C@@](CI)(OC)OC1=O | 77.2 |  |  |  |  | Active | Active | inactive | inactive | Active | Active | inactive | inactive | Active | Active | inactive | inactive | 14 | 16 | 10 | Activity (Penicillium oxalicum [20]): inactive |
